In assay [1] the target is Rho-associated protein kinase 2 (Homo sapiens) (UniProt O75116). Nature of the assay: Inhibition of ROCK2 at 10 uM.
The test system of assay [2] is U-937. Nature of the assay: Induction of apoptosis in human U937 cells assessed as necrotic cells at 3 uM after 18 hrs by annexinV-propidium iodide staining-based flow cytometric analysis (reference value: 0.7%). It counts as functional. On the technique in general: Flow cytometry measures light scatter and fluorescence of single cells or particles in a stream.
For assay [3], the system named is U-937. Nature of the assay: Cell cycle arrest in human U937 cells assessed as sub-diploid apoptotic fraction at 15 uM after 24 hrs by propidium iodide staining-based flow cytometric analysis. The class given is functional. The method in brief:
(§1)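 Cells cultured in RPMI 1640 with 10% FBS and treated 24 h at the indicated concentrations. Stained with propidium iodide for 4 h at 4 °C in the dark. Flow cytometry gave the percentage of cells in G₀/G₁, S, G₂/M and sub-G₁ phases.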

The nature of assay [4]: Induction of apoptosis in human M12 cells assessed as viable cells at 20 uM after 24 hrs by annexinV-propidium iodide staining-based flow cytometric analysis (reference value: 80.18%). The following applies: M12, 24 h, read-out: Activity. The class given is functional.
The target of assay [5] is Mitogen-activated protein kinase 1 (Homo sapiens) (UniProt P28482). Nature of the assay: Inhibition of Erk2 at 10 uM.
In assay [6] the test system is U-937. Nature of the assay: Cell cycle arrest in human U937 cells assessed as accumulation at S-phase at 15 uM after 24 hrs by propidium iodide staining-based flow cytometric analysis. The class given is functional. In short, it runs like this:
as §1

Assay [7] in a line: Induction of apoptosis in human M12 cells assessed as early apoptotic cells at 20 uM after 24 hrs by annexinV-propidium iodide staining-based flow cytometric analysis (reference value: 13.6%). It counts as functional.
Assay [8] has as its target Tyrosine-protein kinase Fyn (Homo sapiens) (UniProt P06241). Nature of the assay: Inhibition of FYN at 10 uM.

The inhibition is the drop in the measured response relative to a control, in per cent.

Rho-associated protein kinase 2 (Homo sapiens), sequence (O75116 whole entry, looked up): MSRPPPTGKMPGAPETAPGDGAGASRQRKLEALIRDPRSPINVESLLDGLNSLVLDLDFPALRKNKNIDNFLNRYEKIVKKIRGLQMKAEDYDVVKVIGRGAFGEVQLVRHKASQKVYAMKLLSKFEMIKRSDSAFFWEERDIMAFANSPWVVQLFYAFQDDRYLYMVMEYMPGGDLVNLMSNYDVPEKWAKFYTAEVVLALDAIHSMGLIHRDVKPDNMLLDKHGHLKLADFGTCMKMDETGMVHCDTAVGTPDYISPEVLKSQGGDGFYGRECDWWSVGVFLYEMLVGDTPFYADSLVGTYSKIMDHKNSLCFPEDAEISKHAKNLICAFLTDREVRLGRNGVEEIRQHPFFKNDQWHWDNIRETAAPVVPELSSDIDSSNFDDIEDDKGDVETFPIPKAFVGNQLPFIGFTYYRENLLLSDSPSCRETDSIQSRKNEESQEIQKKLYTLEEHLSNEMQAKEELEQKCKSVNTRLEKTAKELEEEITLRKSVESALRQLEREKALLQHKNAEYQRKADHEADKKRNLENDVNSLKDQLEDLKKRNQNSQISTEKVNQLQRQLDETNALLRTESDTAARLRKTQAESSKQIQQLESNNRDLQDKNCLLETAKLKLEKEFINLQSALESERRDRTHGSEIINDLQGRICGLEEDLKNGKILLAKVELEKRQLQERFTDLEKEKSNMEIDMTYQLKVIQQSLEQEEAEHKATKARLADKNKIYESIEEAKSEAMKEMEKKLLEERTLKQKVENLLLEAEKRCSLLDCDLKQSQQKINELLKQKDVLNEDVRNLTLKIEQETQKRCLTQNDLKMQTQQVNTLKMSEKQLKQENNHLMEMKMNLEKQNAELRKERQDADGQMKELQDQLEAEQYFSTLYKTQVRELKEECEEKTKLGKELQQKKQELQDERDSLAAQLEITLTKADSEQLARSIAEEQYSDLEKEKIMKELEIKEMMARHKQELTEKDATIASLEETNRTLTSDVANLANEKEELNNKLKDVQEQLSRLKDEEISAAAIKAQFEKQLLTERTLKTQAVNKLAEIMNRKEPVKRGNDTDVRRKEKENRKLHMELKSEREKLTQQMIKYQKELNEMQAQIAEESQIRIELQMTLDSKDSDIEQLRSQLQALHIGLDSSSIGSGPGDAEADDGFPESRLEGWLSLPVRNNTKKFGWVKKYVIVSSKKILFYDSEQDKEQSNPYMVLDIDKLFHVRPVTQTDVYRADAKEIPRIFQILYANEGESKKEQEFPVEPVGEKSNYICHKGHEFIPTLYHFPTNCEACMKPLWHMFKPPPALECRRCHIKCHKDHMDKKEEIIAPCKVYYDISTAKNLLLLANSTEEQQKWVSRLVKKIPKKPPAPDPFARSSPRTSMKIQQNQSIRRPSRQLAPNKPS
Mitogen-activated protein kinase 1 (Homo sapiens), sequence (P28482 whole entry): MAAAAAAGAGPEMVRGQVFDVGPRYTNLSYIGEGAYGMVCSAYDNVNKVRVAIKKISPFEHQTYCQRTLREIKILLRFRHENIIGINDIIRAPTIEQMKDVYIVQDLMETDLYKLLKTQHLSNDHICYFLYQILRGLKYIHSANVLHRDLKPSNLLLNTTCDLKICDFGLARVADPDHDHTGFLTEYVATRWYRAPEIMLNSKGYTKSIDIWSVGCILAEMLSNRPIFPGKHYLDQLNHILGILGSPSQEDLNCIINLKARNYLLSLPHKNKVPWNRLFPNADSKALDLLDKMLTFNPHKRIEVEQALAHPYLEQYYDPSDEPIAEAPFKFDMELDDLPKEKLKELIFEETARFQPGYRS
Tyrosine-protein kinase Fyn (Homo sapiens), sequence (P06241 2-537 limits assumed): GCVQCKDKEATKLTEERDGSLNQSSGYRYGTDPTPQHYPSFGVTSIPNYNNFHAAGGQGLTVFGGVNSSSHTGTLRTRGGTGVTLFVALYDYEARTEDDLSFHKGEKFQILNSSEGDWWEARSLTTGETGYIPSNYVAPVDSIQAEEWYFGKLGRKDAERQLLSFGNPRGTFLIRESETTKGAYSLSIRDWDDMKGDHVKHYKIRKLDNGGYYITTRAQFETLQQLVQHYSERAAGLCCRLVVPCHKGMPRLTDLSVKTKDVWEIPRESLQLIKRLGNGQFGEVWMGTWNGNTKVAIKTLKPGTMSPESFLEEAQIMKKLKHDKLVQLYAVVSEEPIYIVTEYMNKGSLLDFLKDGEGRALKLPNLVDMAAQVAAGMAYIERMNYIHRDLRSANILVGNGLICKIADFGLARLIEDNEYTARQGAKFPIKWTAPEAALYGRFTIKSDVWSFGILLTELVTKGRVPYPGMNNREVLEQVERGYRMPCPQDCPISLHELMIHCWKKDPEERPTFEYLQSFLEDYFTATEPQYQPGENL

With `NCCN1C(=O)S/C(=C\CCC2CCCCC2)C1=O`, the figures for the inhibition in assay [1], in assay [5] and in assay [8] were -1%, 11% and 0%, respectively. The Activity is listed as 0.7% in the assay with U-937 [2], 64.3% in the assay with U-937 [3], 31.4% in the assay with U-937 [6] and 29.2% in assay [7]. Further, the viability at 20 µM in assay [4] amounted to 5.1%.

The values above are taken from ChEMBL document CHEMBL1926538, “3,5-Disubstituted-thiazolidine-2,4-dione analogs as anticancer agents: design, synthesis and biological characterization” (Eur J Med Chem, 2012).
